Data set [1] is described as follows: folding enthalpy; higher = less favourable; fluorescence melt of hairpins on a sequencing array, two-state fit. The conditions noted are these: sodium 0.088 M. A digest of the protocol: (§1)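 Folding enthalpy and melting temperature were estimated with bootstrapped two-state fits and combined across four replicates by inverse-variance weighting, with fitted temperatures raised by 9.35 °C to match UV melts. The data were Cy3 fluorescence of library hairpins, with annealed Cy3 and quencher oligos, on a sequenced MiSeq flow cell in 50 mM Na-HEPES pH 8.0, 25 mM NaCl, imaged in 2.5 °C steps up to 60 °C and normalised to pre-quench Cy3 and control constructs.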

Data set [2] in a line: melting temperature; fluorescence melt of hairpins on a sequencing array, two-state fit, raised by 9.35 °C to match UV melts. The conditions noted are these: sodium 0.088 M. A digest of the protocol: as §1

For GATCGGACTGCCGATC ((((((....)))))), the folding enthalpy in data set [1] was -42 kcal/mol. Besides, the Tm in data set [2] stood at 55.5 °C.

Regarding GATGCGGGAAACCACATC ((((.((....)).)))), the folding enthalpy in data set [1] is -35.8 kcal/mol. Also, the Tm in data set [2] was 44.8 °C.

For the sequence GATCGCCCAAGCGATC ((((((....)))))), in data set [1], the folding enthalpy is -23 kcal/mol. Moreover, in data set [2], the Tm was 66.7 °C.

For GTACGCGAAAGCGACTAC ((((((....)))..))), the folding enthalpy in data set [1] is -11.9 kcal/mol. Besides, in data set [2], the Tm amounted to 41.9 °C.

For the sequence GATCGTAAAAACGATC ((((((....)))))), the folding enthalpy in data set [1] was -31.8 kcal/mol. Besides, in data set [2], the Tm came out at 50.3 °C.

As to GCCTCCGAAAGGACGGC ((((((....))).))), the folding enthalpy in data set [1] is -30.9 kcal/mol. Besides, in data set [2], the Tm was found to be 56.5 °C.

For the sequence GCAGAGCGAAAGCTGAGC ((..(((....)))..)), the folding enthalpy in data set [1] was -11.8 kcal/mol. Moreover, the Tm in data set [2] is 43.1 °C.

For the sequence GTACAACGAAAGTTATAC (((.(((....))).))), the folding enthalpy in data set [1] is -19.1 kcal/mol. For the same sequence, the Tm in data set [2] was found to be 30.4 °C.

Turning to GCGCCAGGAAACTGACGC (((.(((....))).))), the folding enthalpy in data set [1] was -43.1 kcal/mol. The Tm in data set [2] came out at 56 °C.

GCCGGAGGAAACTCCAGC ((.((((....)))).)): the folding enthalpy in data set [1] is -23.8 kcal/mol. The Tm in data set [2] amounted to 40.9 °C.

As for GATCCACGGCTGGATC ((((((....)))))), the folding enthalpy in data set [1] was -39.1 kcal/mol. For the same sequence, the Tm in data set [2] came out at 50.5 °C.

Turning to GTGTAGGAAACTACAC ((((((....)))))), in data set [1], the folding enthalpy is -38.1 kcal/mol. In addition, the Tm in data set [2] was determined as 53.5 °C.

Regarding GCCCGCGAAAGCGAGGGC ((((((....)))..))), the folding enthalpy in data set [1] is -28 kcal/mol. For the same sequence, the Tm in data set [2] turned out to be 68.7 °C.

In the case of GATCATACGGATGATC ((((((....)))))), the folding enthalpy in data set [1] was -39.6 kcal/mol. For the same sequence, the Tm in data set [2] was found to be 47.1 °C.

Regarding GCTTCGCGAAAGCGGTGC ((..(((....)))..)), the folding enthalpy in data set [1] was -14.6 kcal/mol. Besides, the Tm in data set [2] was 49.3 °C.

Regarding GTATAGGGAAACCCATAC ((((.((....)).)))), in data set [1], the folding enthalpy was -16.1 kcal/mol. Also, the Tm in data set [2] was determined as 31.8 °C.

In the case of GTGAACGAAAGTTGCAC ((((((....))).))), the folding enthalpy in data set [1] is -19.8 kcal/mol. Besides, the Tm in data set [2] turned out to be 37.3 °C.

For the sequence GTCCTGCGAAAGCACGAC (((.(((....))).))), the folding enthalpy in data set [1] is -21.4 kcal/mol. In addition, the Tm in data set [2] is 42.6 °C.

Regarding GTCTTCGAAAGAATAGAC ((((((....)))..))), the folding enthalpy in data set [1] was -19.5 kcal/mol. Also, in data set [2], the Tm came to 30.7 °C.

Turning to GCGCGAGGAAACCCGCAC (.(((.(....).))).), in data set [1], the folding enthalpy is -16.8 kcal/mol. Besides, the Tm in data set [2] came out at 38.1 °C.

GATGGACGAAAGTCGATC (((.(((....))).))): the folding enthalpy in data set [1] was -25.9 kcal/mol. The Tm in data set [2] was determined as 49.6 °C.

In the case of GTATGTGAAAACATAC ((((((....)))))), the folding enthalpy in data set [1] is -36.2 kcal/mol. Besides, the Tm in data set [2] was 50.4 °C.

Turning to GACCGAGGAAACCCGGTC (((((.(....).))))), the folding enthalpy in data set [1] is -36.4 kcal/mol. Besides, the Tm in data set [2] was determined as 53.2 °C.

In the case of GATAGTGGAAACACTACC (.(((((....))))).), in data set [1], the folding enthalpy was -12.4 kcal/mol. Moreover, the Tm in data set [2] came to 33.1 °C.

For GCAAGGCGAAAGCCTAGC ((.((((....)))).)), in data set [1], the folding enthalpy was -18.4 kcal/mol. For the same sequence, the Tm in data set [2] was 61.7 °C.

As for GCCAGCGGAAACGTTGGC ((((.((....)).)))), the folding enthalpy in data set [1] was -38.9 kcal/mol. In addition, the Tm in data set [2] is 59.4 °C.

In the case of GATGTAGGAAACTACGTC ((.((((....)))).)), in data set [1], the folding enthalpy is -23.4 kcal/mol. In addition, in data set [2], the Tm amounted to 44.8 °C.

With GTTGATCGAAAGATGAAC (((.(((....))).))), the folding enthalpy in data set [1] was -24.1 kcal/mol. The Tm in data set [2] was 37.1 °C.

In the case of GTTAACGAAAGTTGAAC ((((((....))).))), the folding enthalpy in data set [1] is -12.8 kcal/mol. Moreover, the Tm in data set [2] is 28.2 °C.

Regarding GAACGGGGAAACTCGTTC (((((.(....).))))), the folding enthalpy in data set [1] was -48.7 kcal/mol. Also, in data set [2], the Tm stood at 50.8 °C.

On to GGAATCGGAAACGGTTCC ((((.((....)).)))), for which, in data set [1], the folding enthalpy is -44.5 kcal/mol. Besides, the Tm in data set [2] was found to be 52.2 °C.

As to GCGGTTCCCCGC ((((....)))), in data set [1], the folding enthalpy was -21 kcal/mol. In addition, the Tm in data set [2] is 60.8 °C.

For GATCTTATGGAAGATC ((((((....)))))), the folding enthalpy in data set [1] was -29.2 kcal/mol. The Tm in data set [2] worked out at 40.5 °C.

Take GTGGGGAAACCCAC (((((....))))): the folding enthalpy in data set [1] is -25.7 kcal/mol. Moreover, in data set [2], the Tm came out at 62 °C.

Take GATCTGTCTGCAGATC ((((((....)))))): the folding enthalpy in data set [1] was -42.1 kcal/mol. Besides, in data set [2], the Tm worked out at 52.9 °C.

In the case of GGGAAAGAAATTTCCC ((((((....)))))), in data set [1], the folding enthalpy is -27.4 kcal/mol. Further, in data set [2], the Tm was found to be 48.7 °C.

Take GCGTCCGGAAACGGATGC ((.((((....)))).)): in data set [1], the folding enthalpy was -37.3 kcal/mol. Besides, the Tm in data set [2] came out at 65.1 °C.

The values are drawn from the array DNA melting data of Ke et al. (doi:10.1101/2024.01.08.574731).
